Laboratory results as given in ChEMBL document CHEMBL5724801, “EUbOPEN Chemogenomics Library - Multiplex” (2024).
“And” between values parts separate entries of the source, which are not always exact repeats. Equal entries are not always repeated.

Tested on: Fibroblast
Assay: Multiplex assay against human fibroblast
Assay type: toxicity, cell-based
Outline: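 At seeding, live cells were stained with Hoechst33342, BioTracker Green Microtubule Cytoskeleton Dye, MitoTracker Red and Annexin V Alexa Fluor 680. After compound addition they were imaged on a CQ1 microscope at 37°C and 5% CO2, and CellPathfinder machine-learning gating sorted them into Hoechst high-intensity objects or normal cells, with normal cells further split into healthy, pyknosed or fragmented nuclei and pyknosed cells into mitotic or apoptotic. Tubulin, mitochondrial-mass and membrane-permeability phenotypes are given as per cents of cells with healthy nuclei.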

[1] = 12 h, 1 µM, compound concentration 1 uM
[2] = 12 h, 10 µM, compound concentration 10 uM
[3] = 24 h, 1 µM, compound concentration 1 uM
[4] = 24 h, 10 µM, compound concentration 10 uM
[5] = 48 h, 1 µM, compound concentration 1 uM
[6] = 48 h, 10 µM, compound concentration 10 uM

SMILES: Cc1c(CC(=O)O)c2cccnc2n1Cc1ccc(S(C)(=O)=O)cc1C(F)(F)F [FEVIPIPRANT]
- Population Apoptotic (%) [1]: 44% and 25%
- Population Fragmented Nuclei (%) [1]: 22% and 33%
- Population Healthy Nuclei (%) [1]: 60% and 48%
- Population Hoechst High Intensity Objects (%) [1]: 3%
- Population Mitochondria Different-Phenotype (%) [1]: 3% and 12%
- Population Mitotic Cells (%) [1]: 55% and 74%
- Population Normal (%) [1]: 96%
- Population Pyknosed Nuclei (%) [1]: 18% and 17%
- Population Tubulin-Different-Phenotype (%) [1]: 20% and 56%
- Total Cell Count [1]: 156
- Population Apoptotic (%) [2]: 34% and 22%
- Population Fragmented Nuclei (%) [2]: 10% and 21%
- Population Healthy Nuclei (%) [2]: 71% and 54%
- Population Hoechst High Intensity Objects (%) [2]: 3% and 5%
- Population Membrane Permeable-Phenotype (%) [2]: 1% and 9%
- Population Mitochondria Different-Phenotype (%) [2]: 4% and 6%
- Population Mitotic Cells (%) [2]: 65% and 77%
- Population Normal (%) [2]: 96% and 94%
- Population Pyknosed Nuclei (%) [2]: 17% and 23%
- Population Tubulin-Different-Phenotype (%) [2]: 25% and 55%
- Total Cell Count [2]: 132 and 139
- Population Apoptotic (%) [3]: 55% and 52%
- Population Fragmented Nuclei (%) [3]: 14% and 35%
- Population Healthy Nuclei (%) [3]: 66% and 47%
- Population Hoechst High Intensity Objects (%) [3]: 3%
- Population Membrane Permeable-Phenotype (%) [3]: 1% and 4%
- Population Mitochondria Different-Phenotype (%) [3]: 5% and 8%
- Population Mitotic Cells (%) [3]: 44% and 48%
- Population Normal (%) [3]: 96%
- Population Pyknosed Nuclei (%) [3]: 19% and 17%
- Population Tubulin-Different-Phenotype (%) [3]: 23% and 50%
- Total Cell Count [3]: 156 and 150
- Population Apoptotic (%) [4]: 57% and 31%
- Population Fragmented Nuclei (%) [4]: 16% and 22%
- Population Healthy Nuclei (%) [4]: 67% and 55%
- Population Hoechst High Intensity Objects (%) [4]: 1% and 7%
- Population Membrane Permeable-Phenotype (%) [4]: 1% and 5%
- Population Mitochondria Different-Phenotype (%) [4]: 2% and 5%
- Population Mitotic Cells (%) [4]: 42% and 68%
- Population Normal (%) [4]: 98% and 92%
- Population Pyknosed Nuclei (%) [4]: 16% and 21%
- Population Tubulin-Different-Phenotype (%) [4]: 24% and 52%
- Total Cell Count [4]: 130 and 146
- Population Apoptotic (%) [5]: 65% and 63%
- Population Fragmented Nuclei (%) [5]: 16% and 39%
- Population Healthy Nuclei (%) [5]: 67% and 47%
- Population Hoechst High Intensity Objects (%) [5]: 5% and 6%
- Population Membrane Permeable-Phenotype (%) [5]: 0% and 4%
- Population Mitochondria Different-Phenotype (%) [5]: 4% and 8%
- Population Mitotic Cells (%) [5]: 35% and 36%
- Population Normal (%) [5]: 94% and 93%
- Population Pyknosed Nuclei (%) [5]: 16% and 12%
- Population Tubulin-Different-Phenotype (%) [5]: 16% and 47%
- Total Cell Count [5]: 132 and 157
- Population Apoptotic (%) [6]: 73% and 58%
- Population Fragmented Nuclei (%) [6]: 22% and 32%
- Population Healthy Nuclei (%) [6]: 62% and 53%
- Population Hoechst High Intensity Objects (%) [6]: 2%
- Population Membrane Permeable-Phenotype (%) [6]: 0% and 3%
- Population Mitochondria Different-Phenotype (%) [6]: 3% and 2%
- Population Mitotic Cells (%) [6]: 26% and 41%
- Population Normal (%) [6]: 97%
- Population Pyknosed Nuclei (%) [6]: 14%
- Population Tubulin-Different-Phenotype (%) [6]: 29% and 52%
- Total Cell Count [6]: 132 and 171

SMILES: Cc1nn(C)c2nc(NNC(=O)Nc3cc(Cl)nc(Cl)c3)cc(C(C)C)c12
- Population Apoptotic (%) [1]: 62% and 37%
- Population Fragmented Nuclei (%) [1]: 15% and 31%
- Population Healthy Nuclei (%) [1]: 68% and 53%
- Population Hoechst High Intensity Objects (%) [1]: 3% and 2%
- Population Membrane Permeable-Phenotype (%) [1]: 0%
- Population Mitochondria Different-Phenotype (%) [1]: 4% and 7%
- Population Mitotic Cells (%) [1]: 37% and 62%
- Population Normal (%) [1]: 96% and 97%
- Population Pyknosed Nuclei (%) [1]: 15%
- Population Tubulin-Different-Phenotype (%) [1]: 27% and 46%
- Total Cell Count [1]: 178 and 179
- Population Apoptotic (%) [2]: 53% and 21%
- Population Fragmented Nuclei (%) [2]: 12% and 33%
- Population Healthy Nuclei (%) [2]: 63% and 56%
- Population Hoechst High Intensity Objects (%) [2]: 3% and 7%
- Population Membrane Permeable-Phenotype (%) [2]: 2% and 5%
- Population Mitochondria Different-Phenotype (%) [2]: 15% and 6%
- Population Mitotic Cells (%) [2]: 46% and 78%
- Population Normal (%) [2]: 96% and 92%
- Population Pyknosed Nuclei (%) [2]: 23% and 10%
- Population Tubulin-Different-Phenotype (%) [2]: 89%
- Total Cell Count [2]: 139 and 140
- Population Apoptotic (%) [3]: 59% and 62%
- Population Fragmented Nuclei (%) [3]: 18% and 21%
- Population Healthy Nuclei (%) [3]: 68%
- Population Hoechst High Intensity Objects (%) [3]: 1% and 2%
- Population Membrane Permeable-Phenotype (%) [3]: 1% and 2%
- Population Mitochondria Different-Phenotype (%) [3]: 3% and 6%
- Population Mitotic Cells (%) [3]: 40% and 37%
- Population Normal (%) [3]: 98% and 97%
- Population Pyknosed Nuclei (%) [3]: 12% and 9%
- Population Tubulin-Different-Phenotype (%) [3]: 29% and 50%
- Total Cell Count [3]: 176 and 174
- Population Apoptotic (%) [4]: 52% and 25%
- Population Fragmented Nuclei (%) [4]: 12% and 28%
- Population Healthy Nuclei (%) [4]: 69% and 61%
- Population Hoechst High Intensity Objects (%) [4]: 4% and 8%
- Population Membrane Permeable-Phenotype (%) [4]: 1% and 0%
- Population Mitotic Cells (%) [4]: 47% and 75%
- Population Normal (%) [4]: 95% and 91%
- Population Pyknosed Nuclei (%) [4]: 18% and 9%
- Population Tubulin-Different-Phenotype (%) [4]: 95% and 89%
- Total Cell Count [4]: 130 and 132
- Population Apoptotic (%) [5]: 71% and 57%
- Population Fragmented Nuclei (%) [5]: 18% and 34%
- Population Healthy Nuclei (%) [5]: 73% and 62%
- Population Hoechst High Intensity Objects (%) [5]: 1% and 2%
- Population Membrane Permeable-Phenotype (%) [5]: 1% and 2%
- Population Mitochondria Different-Phenotype (%) [5]: 2%
- Population Mitotic Cells (%) [5]: 28% and 42%
- Population Normal (%) [5]: 98% and 97%
- Population Pyknosed Nuclei (%) [5]: 7% and 3%
- Population Tubulin-Different-Phenotype (%) [5]: 30% and 36%
- Total Cell Count [5]: 188 and 184
- Population Apoptotic (%) [6]: 93% and 62%
- Population Fragmented Nuclei (%) [6]: 16% and 38%
- Population Healthy Nuclei (%) [6]: 70% and 56%
- Population Hoechst High Intensity Objects (%) [6]: 8% and 3%
- Population Membrane Permeable-Phenotype (%) [6]: 2%
- Population Normal (%) [6]: 91% and 96%
- Population Pyknosed Nuclei (%) [6]: 13% and 5%
- Population Tubulin-Different-Phenotype (%) [6]: 96% and 85%
- Total Cell Count [6]: 129 and 155

SMILES: COc1ccccc1N1CCN(CCCCNC(=O)c2ccc3ccccc3c2)CC1.Cl
- Population Apoptotic (%) [1]: 52% and 40%
- Population Fragmented Nuclei (%) [1]: 19% and 20%
- Population Healthy Nuclei (%) [1]: 68% and 63%
- Population Mitotic Cells (%) [1]: 47% and 59%
- Population Normal (%) [1]: 95% and 96%
- Population Tubulin-Different-Phenotype (%) [1]: 35% and 42%
- Total Cell Count [1]: 194 and 148
- Population Apoptotic (%) [2]: 58% and 39%
- Population Fragmented Nuclei (%) [2]: 32% and 40%
- Population Healthy Nuclei (%) [2]: 52% and 34%
- Population Mitotic Cells (%) [2]: 41% and 60%
- Population Normal (%) [2]: 96% and 89%
- Population Tubulin-Different-Phenotype (%) [2]: 79% and 90%
- Total Cell Count [2]: 194 and 144
- Population Apoptotic (%) [3]: 39% and 60%
- Population Fragmented Nuclei (%) [3]: 14% and 26%
- Population Healthy Nuclei (%) [3]: 73% and 60%
- Population Mitotic Cells (%) [3]: 60% and 40%
- Population Normal (%) [3]: 98% and 96%
- Population Tubulin-Different-Phenotype (%) [3]: 31% and 40%
- Total Cell Count [3]: 193 and 156
- Population Apoptotic (%) [4]: 66% and 69%
- Population Fragmented Nuclei (%) [4]: 32% and 41%
- Population Healthy Nuclei (%) [4]: 56% and 41%
- Population Mitotic Cells (%) [4]: 33% and 30%
- Population Normal (%) [4]: 95% and 91%
- Population Tubulin-Different-Phenotype (%) [4]: 85% and 81%
- Total Cell Count [4]: 206 and 154
- Population Apoptotic (%) [5]: 42% and 29%
- Population Fragmented Nuclei (%) [5]: 21% and 34%
- Population Healthy Nuclei (%) [5]: 70% and 54%
- Population Mitotic Cells (%) [5]: 57% and 70%
- Population Normal (%) [5]: 96% and 95%
- Population Tubulin-Different-Phenotype (%) [5]: 38% and 39%
- Total Cell Count [5]: 199 and 167
- Population Apoptotic (%) [6]: 73% and 75%
- Population Fragmented Nuclei (%) [6]: 33% and 38%
- Population Healthy Nuclei (%) [6]: 57% and 56%
- Population Mitotic Cells (%) [6]: 26% and 25%
- Population Tubulin-Different-Phenotype (%) [6]: 89% and 82%
- Total Cell Count [6]: 224 and 168
